Assay results taken from ChEMBL document CHEMBL4819032, “Structure-based design of highly selective 2,4,5-trisubstituted pyrimidine CDK9 inhibitors as anti-cancer agents” (Eur J Med Chem, 2021).

How the values were obtained:
CDK9/cyclin T1 = CDK9/cyclin T1 (Homo sapiens, UniProt P50750); assay: Inhibition of recombinant human full length CDK9/Cyclin T1 using KTFCGTPEYLAPEVRREPRILSEEEQEMFRDFDYIADWC as substrate incubated for 40 mins in presence of [gamma-33P]-ATP by scintillation counting method; assay type: protein-complex assay
CDK9/cyclin T1, sequence (O60563 whole entry): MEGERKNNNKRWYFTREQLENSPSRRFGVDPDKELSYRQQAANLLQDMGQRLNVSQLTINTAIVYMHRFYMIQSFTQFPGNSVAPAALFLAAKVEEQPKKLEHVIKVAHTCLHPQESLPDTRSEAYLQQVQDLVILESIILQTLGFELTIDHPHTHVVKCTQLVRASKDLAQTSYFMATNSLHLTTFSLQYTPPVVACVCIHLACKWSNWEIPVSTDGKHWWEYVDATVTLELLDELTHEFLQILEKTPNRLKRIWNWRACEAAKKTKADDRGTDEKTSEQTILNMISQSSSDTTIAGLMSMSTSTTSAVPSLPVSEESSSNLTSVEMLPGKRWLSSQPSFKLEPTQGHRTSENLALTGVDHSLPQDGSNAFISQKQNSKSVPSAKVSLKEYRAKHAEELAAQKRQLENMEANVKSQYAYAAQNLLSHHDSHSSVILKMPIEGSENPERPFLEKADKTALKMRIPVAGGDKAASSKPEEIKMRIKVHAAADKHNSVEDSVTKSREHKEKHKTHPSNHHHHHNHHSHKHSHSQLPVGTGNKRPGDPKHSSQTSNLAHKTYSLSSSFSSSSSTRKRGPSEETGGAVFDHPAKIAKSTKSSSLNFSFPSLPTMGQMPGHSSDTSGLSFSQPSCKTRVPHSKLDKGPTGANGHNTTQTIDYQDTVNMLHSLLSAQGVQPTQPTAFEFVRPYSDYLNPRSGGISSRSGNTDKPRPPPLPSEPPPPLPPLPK
CDK9/cyclin T1, sequence (P50750 whole entry): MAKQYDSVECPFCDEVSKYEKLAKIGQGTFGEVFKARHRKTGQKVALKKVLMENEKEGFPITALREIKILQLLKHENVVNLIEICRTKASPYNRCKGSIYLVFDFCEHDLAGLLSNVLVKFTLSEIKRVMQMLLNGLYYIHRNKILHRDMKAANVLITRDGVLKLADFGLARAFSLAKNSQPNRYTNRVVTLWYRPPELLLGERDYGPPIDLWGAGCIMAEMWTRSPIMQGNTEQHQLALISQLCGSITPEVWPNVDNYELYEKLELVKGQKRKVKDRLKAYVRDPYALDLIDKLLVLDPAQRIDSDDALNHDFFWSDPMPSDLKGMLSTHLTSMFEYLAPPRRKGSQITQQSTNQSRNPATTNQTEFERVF
Summary of the method: (§1)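 Radiometric kinase assay with ATP at each kinase's Km(app). IC50 values come from 10-point dose-response curves, and apparent Ki is calculated from IC50 and the kinase's Km(ATP).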

CDK2/Cyclin A2 = CDK2/Cyclin A2 (Homo sapiens, UniProt P24941); assay: Inhibition of recombinant human full length CDK2/Cyclin A using histone H1 as substrate incubated for 40 mins in presence of [gamma-33P]-ATP by scintillation counting method; assay type: protein-complex assay
Homo sapiens [1] = species: Homo sapiens; assay: Selectivity index, ratio of Ki for inhibition of recombinant human full length CDK2/Cyclin A to Ki for inhibition of recombinant human full length CDK9/Cyclin T1
Summary of the method: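 Ratio of apparent Ki values for the two CDK/cyclin complexes. Each Ki is derived from an IC50 (10-point radiometric dose-response, ATP at Km(app)) using the kinase's Km(ATP). The selectivity index is defined as Ki(CDK2)/Ki(CDK9).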

HCT-116 = assay: Growth inhibition of human HCT-116 cells after 48 hrs by MTT assay; assay type: functional
MCF7 = assay: Growth inhibition of human MCF7 cells after 48 hrs by MTT assay; assay type: functional
[2] = molecular target: Cyclin-dependent kinase 1/cyclin B1 (Homo sapiens, UniProt P06493); assay: Inhibition of recombinant human full length CDK1/Cyclin B using histone H1 as substrate incubated for 40 mins in presence of [gamma-33P]-ATP by scintillation counting method; assay type: protein-complex assay; summary of the method: as §1
Cyclin-dependent kinase 1/cyclin B1, sequence (P06493 whole entry): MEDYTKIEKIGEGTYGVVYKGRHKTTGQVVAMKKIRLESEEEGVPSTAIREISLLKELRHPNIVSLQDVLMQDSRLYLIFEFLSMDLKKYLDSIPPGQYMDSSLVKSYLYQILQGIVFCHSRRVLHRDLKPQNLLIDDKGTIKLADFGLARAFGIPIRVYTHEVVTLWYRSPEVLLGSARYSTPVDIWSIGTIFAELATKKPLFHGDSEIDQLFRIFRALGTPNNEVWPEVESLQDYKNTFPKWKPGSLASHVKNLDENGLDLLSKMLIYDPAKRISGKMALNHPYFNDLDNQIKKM
Cyclin-dependent kinase 1/cyclin B1, sequence (P14635 whole entry, further chain): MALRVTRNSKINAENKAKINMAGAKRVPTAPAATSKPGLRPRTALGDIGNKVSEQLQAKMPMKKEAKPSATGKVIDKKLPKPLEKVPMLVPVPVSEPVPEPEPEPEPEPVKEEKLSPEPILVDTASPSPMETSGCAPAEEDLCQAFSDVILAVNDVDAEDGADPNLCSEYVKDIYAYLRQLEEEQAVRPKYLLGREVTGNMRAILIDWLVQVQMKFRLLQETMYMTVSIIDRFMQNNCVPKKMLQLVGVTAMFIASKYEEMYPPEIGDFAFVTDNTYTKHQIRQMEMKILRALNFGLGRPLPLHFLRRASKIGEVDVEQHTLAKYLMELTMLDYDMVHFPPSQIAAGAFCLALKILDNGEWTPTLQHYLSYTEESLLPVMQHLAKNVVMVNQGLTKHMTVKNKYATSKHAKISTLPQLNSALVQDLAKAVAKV

[3] = molecular target: Cyclin-dependent kinase 7/ cyclin H (Homo sapiens, UniProt P50613); assay: Inhibition of recombinant human full length CDK7/Cyclin H using peptide as substrate incubated for 40 mins in presence of [gamma-33P]-ATP by scintillation counting method; assay type: protein-complex assay; summary of the method: as §1
Cyclin-dependent kinase 7/ cyclin H, sequence (P51946 whole entry): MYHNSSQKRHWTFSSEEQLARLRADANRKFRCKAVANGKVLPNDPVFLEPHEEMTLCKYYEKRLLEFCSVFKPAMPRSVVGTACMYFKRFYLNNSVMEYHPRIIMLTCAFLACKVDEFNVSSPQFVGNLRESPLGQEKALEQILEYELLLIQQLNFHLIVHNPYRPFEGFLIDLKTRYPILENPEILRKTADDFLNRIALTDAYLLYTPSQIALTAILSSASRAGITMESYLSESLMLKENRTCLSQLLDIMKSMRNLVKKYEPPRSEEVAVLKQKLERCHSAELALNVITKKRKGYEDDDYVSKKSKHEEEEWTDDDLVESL
Cyclin-dependent kinase 7/ cyclin H, sequence (P50613 whole entry): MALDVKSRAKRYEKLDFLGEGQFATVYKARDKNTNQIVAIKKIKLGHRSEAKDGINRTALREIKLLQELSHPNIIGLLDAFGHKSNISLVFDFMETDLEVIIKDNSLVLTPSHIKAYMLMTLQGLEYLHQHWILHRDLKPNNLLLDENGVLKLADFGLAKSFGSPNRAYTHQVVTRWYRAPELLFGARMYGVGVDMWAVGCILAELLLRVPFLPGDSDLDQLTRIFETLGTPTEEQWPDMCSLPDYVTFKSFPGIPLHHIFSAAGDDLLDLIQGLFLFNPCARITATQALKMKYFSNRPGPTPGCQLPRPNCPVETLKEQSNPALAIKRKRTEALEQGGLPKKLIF

Homo sapiens [4] = species: Homo sapiens; assay: Selectivity index, ratio of Ki for inhibition of recombinant human full length […]
[5] = Growth inhibition of patient derived CLL cells after 48 hrs by annexin V-FITC staining based flow cytometric analysis; assay type: functional; details: Homo sapiens, CLL-CII
Summary of the method: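 Freshly isolated primary CLL cells (10⁶/mL) in RPMI with 10% foetal calf serum, L-glutamine, penicillin and streptomycin, 37 °C, 5% CO₂, exposed to inhibitor for 48 h. Cells labelled with CD19-APC and annexin V-FITC; apoptosis quantified by flow cytometry in CD19+ cells. LD50 is the concentration killing 50% of CLL cells.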

HT-29 = assay: Growth inhibition of human HT-29 cells after 48 hrs by MTT assay; assay type: functional
MDA-MB-468 = assay: Growth inhibition of human MDA-MB-468 cells after 48 hrs by MTT assay; assay type: functional
A549 = assay: Growth inhibition of human A549 cells after 48 hrs by MTT assay; assay type: functional
A2780 = assay: Growth inhibition of human A2780 cells after 48 hrs by MTT assay; assay type: functional
HeLa = assay: Growth inhibition of human HeLa cells after 48 hrs by MTT assay; assay type: functional
MIA PaCa-2 = assay: Growth inhibition of human MIA PaCa-2 cells after 48 hrs by MTT assay; assay type: functional

SMILES | Ki (CDK9/cyclin T1) [µM] | Ki (CDK2/Cyclin A2) [µM] | Ratio Ki (Homo sapiens [1]) | GI50 (HCT-116) [µM] | GI50 (MCF7) [µM] | Ki [2] [µM] | Ki [3] [µM] | Ratio Ki (Homo sapiens [4]) | GI50 (HT-29) [µM] | GI50 (MDA-MB-468) [µM] | GI50 (A549) [µM] | GI50 (A2780) [µM] | GI50 (HeLa) [µM] | GI50 (MIA PaCa-2) [µM] | GI50 [5] [µM]
CNc1nc(C)c(-c2ccnc(Nc3cc(N4CCOCC4)cc(N4CCOCC4)c3)n2)s1 | 0.047 | 0.831 | 18 | 0.34 | 0.38 | – | – | – | – | – | – | – | – | – | –
CNc1nc(C(C)C)c(-c2ccnc(Nc3cccc(N4CCN(C(C)=O)CC4)c3)n2)s1 | 0.091 | 0.68 | 8 | 0.08 | 0.07 | – | – | – | – | – | – | – | – | – | –
CNc1nc(C)c(-c2nc(Nc3cccc(N4CCN(C(C)=O)CC4)c3)ncc2C(F)(F)F)s1 | 0.095 | 1.22 | 13 | 4.8 | 25 | – | – | – | – | – | – | – | – | – | –
C=Cc1cnc(Nc2cccc(N3CCOCC3)c2)nc1-c1sc(NC)nc1C | 0.062 | 0.503 | 8 | > 5 | > 5 | – | – | – | – | – | – | – | – | – | –
CC(=O)N1CCN(c2cccc(Nc3ncc4c(n3)-c3sc(N)nc3CC4)c2)CC1 | 0.034 | 0.087 | 2.5 | 0.06 | 0.08 | – | – | – | – | – | – | – | – | – | –
CNc1ncc(-c2ccnc(Nc3cccc(N4CCCNCC4)c3)n2)s1 | 0.003 | 0.022 | 7 | 0.08 | 0.06 | – | – | – | – | – | – | – | – | – | –
CNc1nc(C)c(-c2nc(Nc3cccc(N4CCNCC4)c3)ncc2C(F)(F)F)s1 | 0.049 | 1.93 | 40 | 4.05 | 3.05 | – | – | – | – | – | – | – | – | – | –
CNc1nc(C2CC2)c(-c2ccnc(Nc3cccc(C(=O)NC4CCN(C)CC4)c3)n2)s1 | 0.04 | 0.128 | 3 | 0.77 | 1.95 | – | – | – | – | – | – | – | – | – | –
CNc1nc(C)c(-c2ccnc(Nc3cccc(N4CCN(C(C)=O)CC4)c3)n2)s1 | 0.032 | 0.281 | 9 | 0.58 | 5.28 | – | – | – | – | – | – | – | – | – | –
CNc1nc(C)c(-c2nc(Nc3cc(N4CCN(C(C)=O)CC4)cc(N4CCN(C(C)=O)CC4)c3)ncc2C)s1 | 0.043 | 1.37 | 32 | 0.78 | 2 | – | – | – | – | – | – | – | – | – | –
CNc1nc(C(F)(F)F)c(-c2ccnc(Nc3cccc(N4CCCNCC4)c3)n2)s1 | 0.008 | 0.014 | 2 | 0.07 | 0.65 | – | – | – | – | – | – | – | – | – | –
CN1CC[C@H](c2c(O)cc(O)c3c(=O)cc(-c4ccccc4Cl)oc23)[C@H](O)C1 [ALVOCIDIB] | – | – | – | 0.056 | 0.092 | – | – | – | 0.131 | 0.096 | 0.145 | 0.064 | 0.043 | 0.078 | –
CNc1nc(C)c(-c2ccnc(Nc3cc(N4CCN(C(C)=O)CC4)cc(N4CCN(C(C)=O)CC4)c3)n2)s1 | 0.187 | 2.07 | 11 | 0.2 | 0.42 | – | – | – | – | – | – | – | – | – | –

Now from value to compound, other results behind:

Ki (CDK9/cyclin T1) [µM] | Ki (CDK2/Cyclin A2) [µM] | Ratio Ki (Homo sapiens [1]) | GI50 (HCT-116) [µM] | GI50 (MCF7) [µM] | Ki [2] [µM] | Ki [3] [µM] | Ratio Ki (Homo sapiens [4]) | GI50 (HT-29) [µM] | GI50 (MDA-MB-468) [µM] | GI50 (A549) [µM] | GI50 (A2780) [µM] | GI50 (HeLa) [µM] | GI50 (MIA PaCa-2) [µM] | SMILES | GI50 [5] [µM]
0.008 | 0.711 | 89 | 0.83 | 0.86 | 1.12 | 0.472 | 100 | – | – | – | – | – | – | CNc1nc(C)c(-c2nc(Nc3cccc(N4CCNCC4)c3)ncc2C)s1 | –
0.02 | 0.586 | 29 | 1.29 | 1.89 | – | – | – | – | – | – | – | – | – | CNc1nc(C)c(-c2nc(Nc3cccc(N4CCN(C)CC4)c3)ncc2C)s1 | –
0.005 | 0.016 | 3 | 0.49 | 0.95 | – | – | – | – | – | – | – | – | – | CNc1nc(C)c(-c2nc(Nc3cc(C)cc(N4CCOCC4)c3)ncc2C#N)s1 | –
0.006 | 0.044 | 7 | 1.54 | 4.13 | – | – | – | – | – | – | – | – | – | CNc1nc(C)c(-c2nc(Nc3cccc(N4CCCCCC4)c3)ncc2C#N)s1 | –
0.007 | 0.087 | 12 | 0.5 | 0.83 | – | – | – | – | – | – | – | – | – | CNc1nc(C)c(-c2nc(Nc3cccc(N4CCN(S(C)(=O)=O)CC4)c3)ncc2C)s1 | –
0.012 | 0.794 | 66 | 0.55 | 3.65 | – | – | – | – | – | – | – | – | – | CNc1nc(C)c(-c2nc(Nc3cccc(N4CCN(C(C)=O)CC4)c3)ncc2C)s1 | –
0.0075 | 0.125 | 16 | – | – | – | – | – | – | – | – | – | – | – | CNc1nc(C)c(-c2nc(Nc3cccc(N4CCN(C(C)=O)CC4)c3)ncc2Br)s1 | –
0.005 | 0.107 | 21 | 0.66 | 0.68 | – | – | – | – | – | – | – | – | – | CNc1nc(C)c(-c2nc(Nc3cccc(N4CCN(C)CC4)c3)ncc2Cl)s1 | –
0.021 | 0.248 | 12 | 0.7 | 2.4 | – | – | – | – | – | – | – | – | – | CNc1nc(C)c(-c2nc(Nc3cc(N4CCN(C(C)=O)CC4)cc(N4CCN(C(C)=O)CC4)c3)ncc2C#N)s1 | –
0.009 | 0.055 | 6 | 0.02 | 0.09 | – | – | – | – | – | – | – | – | – | CNc1nc(C)c(-c2nc(Nc3cc(N4CCOCC4)cc(N4CCOCC4)c3)ncc2C#N)s1 | –
0.008 | 1.24 | 156 | 1.37 | 0.87 | 0.785 | 0.089 | 100 | – | – | – | – | – | – | CNc1nc(C)c(-c2nc(Nc3cccc(N4CCCNCC4)c3)ncc2C)s1 | 0.81
0.01 | 0.444 | 44 | 0.36 | 0.45 | – | – | – | – | – | – | – | – | – | CNc1nc(C)c(-c2nc(Nc3cccc(N4CCOCC4)c3)ncc2C)s1 | –
0.006 | 0.045 | 8 | 0.08 | 0.61 | – | – | – | – | – | – | – | – | – | CNc1nc(C)c(-c2nc(Nc3cc(C)cc(N4CCNCC4)c3)ncc2C#N)s1 | –
0.004 | 0.022 | 6 | 0.43 | 0.72 | – | – | – | – | – | – | – | – | – | CNc1nc(C)c(-c2nc(Nc3cccc(N4CCOCC4)c3)ncc2Cl)s1 | –
0.019 | 0.525 | 28 | 2.12 | 6.44 | – | – | – | – | – | – | – | – | – | CNc1nc(C)c(-c2nc(Nc3cccc(N4CCNC(=O)CC4)c3)ncc2C)s1 | –
0.025 | 0.052 | 2 | 4.05 | 7.04 | – | – | – | – | – | – | – | – | – | CNc1nc(C)c(-c2nc(Nc3cc(C)cc(N4CCCCCC4)c3)ncc2C#N)s1 | –
